The record followed here is paper PMC9059984 (RSC Advances, 2019).

What all share (assay type): biochemical
Test [1] concerns sDTE (Sinorhizobium sp. D-tagatose 3-epimerase). Briefly: Michaelis-Menten non-linear regression. The note with it: optimum pH 8.0 (Tris-HCl) and 50 °C; Mn2+. A digest of the protocol: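 Enzyme expressed from pET28a(+) in E. coli BL21(DE3) (0.5 mM IPTG, 16 °C, 20 h), purified on Ni-NTA then Resource Q. Standard assay: 20 mM Tris–HCl pH 8.0, 1 μM Mn2+, 0.5 μM enzyme, 50 °C, 10 min; stopped by boiling 5 min; sugars by HPLC-ELSD. Kinetics used four ketose substrates, with Michaelis–Menten non-linear fit; three repeats, mean ± S.D.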

The target of test [2] is T1, sDTE (Sinorhizobium sp. D-tagatose 3-epimerase) (Sinorhizobium sp., UniProt Z9YNK1L8X5, M9A).
T1 sequence (Z9YNK1L8X5 1-293 M9A): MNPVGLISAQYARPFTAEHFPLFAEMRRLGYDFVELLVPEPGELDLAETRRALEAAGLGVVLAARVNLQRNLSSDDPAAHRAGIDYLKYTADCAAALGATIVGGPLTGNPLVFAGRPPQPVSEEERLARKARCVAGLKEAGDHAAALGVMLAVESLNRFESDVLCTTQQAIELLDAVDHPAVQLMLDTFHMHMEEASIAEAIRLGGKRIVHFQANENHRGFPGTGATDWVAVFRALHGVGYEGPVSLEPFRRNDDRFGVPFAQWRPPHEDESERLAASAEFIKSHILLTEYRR
Briefly: D-sorbose formation by HPLC, relative activity. The note with it: […] g/L D-tagatose, […] Mn2+, […] enzyme, pH […] °C, […] min.

Test [3] has as its target T2, sDTE (Sinorhizobium sp. D-tagatose 3-epimerase) (Sinorhizobium sp., UniProt Z9YNK1L8X5, R65G).
T2 sequence (Z9YNK1L8X5 1-293 R65G): T1 sequence (Z9YNK1L8X5 1-293 M9A) with A9M, R65G
Briefly: D-sorbose formation by HPLC, relative activity. The note with it: […] g/L D-tagatose, […] Mn2+, […] enzyme, pH […] °C, […] min.

As a reminder, the Km is the substrate concentration at which the rate is half of its maximum.

Changes are numbered by the printed parent chain.

`O=C(CO)[C@H](O)[C@H](O)[C@H](O)CO` [D-Allulose]: the Km in test [1] came to 39.8 ± 1.7 mM.
Same read-out and setting: the figure for `OCC1(O)OC[C@@H](O)[C@@H](O)[C@@H]1O` (stereo partly drawn) [D-Fructose] is 54.7 ± 1.3 mM.
In the case of `OCC1(O)OC[C@@H](O)[C@H](O)[C@H]1O` (stereo partly drawn) [D-Sorbose], the Km in test [1] was determined as 83 ± 4.3 mM.
With `OCC1(O)OC[C@@H](O)[C@H](O)[C@@H]1O` (stereo partly drawn) [D-Tagatose], the Km in test [1] stood at 26 ± 1.2 mM. The “D-sorbose formation by HPLC, relative activity” value was “the mutation of R65G and M9A abolished the catalytic activity toward D-tagatose” in test [2]; “the mutation of R65G and M9A abolished the catalytic activity toward D-tagatose” in test [3].
